Measured values from ChEMBL document CHEMBL3877262, “Synthesis and antioxidant evaluation of desmethylxanthohumol analogs and their dimers” (Eur J Med Chem, 2017).
Activity calls are given as the source filed them. The calls are words filed in the database; no cut-off is given here.

Columns and labels:
[1] = Antioxidant activity against H2O2-induced oxidative stress in rat PC12 cells assessed as viable cells at 100 uM pretreated for 0.5 hrs followed by H2O2 challenge measured after 2 hrs by MTT assay (reference value: 25.47%); type: functional; conditions: PC-12, read-out: Activity
PC-12 [2] = test: Cytoprotective activity against H2O2-induced oxidative stress in rat PC12 cells assessed as morphological changes at 10 uM pretreated for 0.5 hrs followed by H2O2 challenge measured after 2 hrs; type: functional, cell-based
Outline: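 PC12 cells were handled as in the H2O2/MTT model: compound at 10 µM for 0.5 h, then H2O2 (100 µM) for 2 h. Morphology (shrinkage, blebbing) was viewed at 200×. Control cells received medium with 0.1% DMSO only. Gallic acid (10 µM) was the positive control.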

PC-12 [3] = test: Cytoprotective activity against H2O2-induced oxidative stress in rat PC12 cells assessed as viable cells at 10 uM pretreated for 0.5 hrs followed by H2O2 challenge measured after 2 hrs by Annexin-V-FITC/propidium iodide staining based flow cytometry (reference value: 94.1 %); type: functional; conditions: read-out: Activity
PC-12 [4] = test: Cytoprotective activity against H2O2-induced oxidative stress in rat PC12 cells assessed as early apoptotic cells at 10 uM pretreated for 0.5 hrs followed by H2O2 challenge measured after 2 hrs by Annexin-V-FITC/propidium iodide staining based flow cytometry (reference value: 1.1 %); type: functional
PC-12 [5] = test: Cytoprotective activity against H2O2-induced oxidative stress in rat PC12 cells assessed as late apoptotic cells at 10 uM pretreated for 0.5 hrs followed by H2O2 challenge measured after 2 hrs by Annexin-V-FITC/propidium iodide staining based flow cytometry (reference value: 2.3 %); type: functional
PC-12 [6] = test: Cytoprotective activity against H2O2-induced oxidative stress in rat PC12 cells assessed as necrotic cells at 10 uM pretreated for 0.5 hrs followed by H2O2 challenge measured after 2 hrs by Annexin-V-FITC/propidium iodide staining based flow cytometry (reference value: 2.4 %); type: functional
PC-12 [7] = test: Cytoprotective activity against H2O2-induced oxidative stress in rat PC12 cells assessed as lactate dehydrogenase release at 10 uM pretreated for 30 mins followed by H2O2 challenge measured after 2 hrs by spectrophotometric method (reference value: 479.77 U/L); type: functional
[8] = Antioxidant activity against H2O2-induced oxidative stress in rat PC12 cells assessed as 8-OHdG level at 10 uM pretreated for 0.5 hrs followed by H2O2 challenge measured after 2 hrs (reference value: 123.97 ng/L); type: functional, PC-12
[9] = Antioxidant activity against H2O2-induced oxidative stress in rat PC12 cells assessed as GSH level per gram of protein at 10 uM pretreated for 0.5 hrs followed by H2O2 challenge measured after 2 hrs by GSH peroxidase assay (reference value: 59.93 umol); type: functional, PC-12
[10] = Antioxidant activity assessed as vitamin-c equivalent measured after 20 mins by FRAP assay; type: functional
[11] = Antioxidant activity assessed as ABTS radical scavenging activity measured after 10 mins by ABTS assay; type: functional
Outline: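 ABTS (10 mM in sodium acetate) oxidised with H2O2 and held 12 h in the dark. It was diluted to A650 0.70 and mixed with compound, shaken 30 s, and A650 read after 10 min. EC50 by nonlinear regression from three independent experiments.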

[12] = Cytotoxicity against HUVEC measured after 48 hrs by MTT assay; type: toxicity, cell-based; conditions: human, HUVEC cells
Outline: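 HUVECs were seeded at 5×10^3 cells/well for 24 h, then exposed to compounds dissolved in DMSO for 48 h. MTT (5 mg/ml) was added for 4 h, cells solubilized in DMSO and OD read at 490 nm. IC50 was derived from mean OD of triplicate tests.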

Rattus norvegicus [13] = species on record: Rattus norvegicus; test: Cytotoxicity against rat PC12 cells at 200 uM measured after 48 hrs by MTT assay; type: toxicity, cell-based; conditions: pc-12, 48 h
Rattus norvegicus [14] = species on record: Rattus norvegicus; test: Cytotoxicity against rat PC12 cells at 100 uM measured after 48 hrs by MTT assay; type: toxicity, cell-based; conditions: pc-12, 48 h

CC1(C)C=Cc2c(O)cc(O)c(C(=O)/C=C/c3cccc(O)c3O)c2O1
viability at 100 µM [1]: 54.5%

CC1(C)C=Cc2c(O)c(Cc3c(O)c4c(c(C(=O)/C=C/c5ccc(O)c(O)c5O)c3O)OC(C)(C)C=C4)c(O)c(C(=O)/C=C/c3ccc(O)c(O)c3O)c2O1
viability at 100 µM [1]: 85.2% | Activity (PC-12 [2]): Active | viability at 10 µM (PC-12 [3]): 95.6% | Activity (PC-12 [4]): 1.1% | Activity (PC-12 [5]): 2.7% | Activity (PC-12 [6]): 0.5% | Activity (PC-12 [7]): 251.45 U/L | Activity [8]: 62.8 ng/L | Activity [9]: 105.71 µmol | Activity [10]: 648 mgequiv/mmol | EC50 [11]: 0.54 µM

CC1(C)C=Cc2c(O)c(Cc3c(O)c4c(c(C(=O)/C=C/c5cccc(O)c5O)c3O)OC(C)(C)C=C4)c(O)c(C(=O)/C=C/c3cccc(O)c3O)c2O1
viability at 100 µM [1]: 77.5%

CC1(C)C=Cc2c(O)c(Cc3c(O)c4c(c(C(=O)/C=C/c5ccc(O)cc5)c3O)OC(C)(C)C=C4)c(O)c(C(=O)/C=C/c3ccc(O)cc3)c2O1
viability at 100 µM [1]: 44.9%

CC1(C)C=Cc2c(O)cc(O)c(C(=O)/C=C/c3ccc(O)cc3O)c2O1
viability at 100 µM [1]: 24.1%

CC1(C)C=Cc2c(O)cc(O)c(C(=O)/C=C/c3ccc(O)cc3)c2O1
IC50 at 48 h [12]: 41.1 µM | Activity (Rattus norvegicus [13]): Toxic | Activity (Rattus norvegicus [14]): Toxic | viability at 100 µM [1]: 20.6%

O=C(O)c1cc(O)c(O)c(O)c1 [GALLIC ACID]
viability at 100 µM [1]: 88.9% | viability at 10 µM (PC-12 [3]): 81.9% | Activity (PC-12 [4]): 0.5% | Activity (PC-12 [5]): 13.4% | Activity (PC-12 [6]): 4.2% | Activity (PC-12 [7]): 326.59 U/L | Activity [8]: 85.7 ng/L | Activity [9]: 99.73 µmol | Activity [10]: 531 mgequiv/mmol | EC50 [11]: 0.35 µM

CC1(C)C=Cc2c(O)c(Cc3c(O)c4c(c(C(=O)/C=C/c5ccc(O)cc5O)c3O)OC(C)(C)C=C4)c(O)c(C(=O)/C=C/c3ccc(O)cc3O)c2O1
viability at 100 µM [1]: 43.4%

CC(C)=CCc1c(O)cc(O)c(C(=O)/C=C/c2ccc(O)cc2)c1O [DEMETHYLXANTHOHUMOL]
IC50 at 48 h [12]: 18.9 µM | Activity (Rattus norvegicus [13]): Toxic | Activity (Rattus norvegicus [14]): Toxic

CC1(C)C=Cc2c(O)cc(O)c(C(=O)/C=C/c3ccc(O)c(O)c3O)c2O1
viability at 100 µM [1]: 84%
